The source of these data is ChEMBL document CHEMBL1144645, “The discovery of highly selective erbB2 (Her2) inhibitors for the treatment of cancer” (Bioorg Med Chem Lett, 2007).

The target of series [1] is Epidermal growth factor receptor and ErbB2 (HER1 and HER2) (Homo sapiens) (UniProt P04626+P00533). The experiment in a line: Selectivity for erbB2 over EGFR. The series is classed as protein assay. The method in brief:
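Cell selectivity: IC50 ratio between two NIH3T3 lines run under identical conditions, one carrying human EGFR and one carrying the EGFR-extracellular/erbB2-intracellular chimera. Each line takes 2 h inhibitor, then 15 min human recombinant EGF. Phosphotyrosine measured with HRP-PY-54 and TMB at 450 nm.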

Series [2] concerns the target T1, Receptor tyrosine-protein kinase erbB-2 (Homo sapiens, UniProt P04626). The experiment in a line: Inhibition of erbB2 in NH3T3 cells. The series is classed as cell-based. The method in brief:
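NIH3T3 cells expressing a chimera of EGFR extracellular and erbB2 intracellular domains are plated, exposed to inhibitor for 2 h, then stimulated with human recombinant EGF for 15 min. Receptor phosphotyrosine read with HRP-PY-54 antibody and TMB, A450. IC50 is the mean of at least two experiments.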

Series [3] concerns the target T1, Receptor tyrosine-protein kinase erbB-2. The experiment in a line: Inhibition of erbB2 expressed in Sf9 cells. The essentials: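 GST-tagged erbB2 intracellular domain (residues 675–1255) made in baculovirus/Sf9 and purified; ~15 ng enzyme phosphorylates poly(Glu,Tyr) with 1 mM ATP plus inhibitor over 6 min. Phosphotyrosine detected by HRP-PY-54 antibody and TMB, A450. IC50 is the mean of at least two experiments.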

A short description of series [4]: Half life in rat at 2 mg/kg, iv after 1 hr. The series is classed as ADME, organism-based. On the set-up: dose 2 mg/kg, route intravenous. The following applies: in vivo. The essentials:
(§1)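 Single 2 mg/kg IV dose (HCl salt) to define clearance, volume of distribution and half-life; oral arm given 5 mg/kg in 0.5% methylcellulose to derive bioavailability (F).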

The nature of series [5]: Bioavailability in rat at 5 mg/kg, po. The series is classed as ADME, organism-based. The following applies: in vivo. The method in brief: as §1
The nature of series [6]: Volume of distribution in rat at 2 mg/kg, iv. The series is classed as ADME, organism-based. On the set-up: dose 2 mg/kg, route intravenous. The following applies: in vivo, read-out: Vdss. The method in brief:
as §1

Series [7] can be described thus: Clearance in rat at 2 mg/kg, iv. The series is classed as ADME, organism-based. On the set-up: dose 2 mg/kg, route intravenous. The following applies: in vivo. The essentials: as §1

T1 sequence (P04626 whole entry, the tested form may be a part): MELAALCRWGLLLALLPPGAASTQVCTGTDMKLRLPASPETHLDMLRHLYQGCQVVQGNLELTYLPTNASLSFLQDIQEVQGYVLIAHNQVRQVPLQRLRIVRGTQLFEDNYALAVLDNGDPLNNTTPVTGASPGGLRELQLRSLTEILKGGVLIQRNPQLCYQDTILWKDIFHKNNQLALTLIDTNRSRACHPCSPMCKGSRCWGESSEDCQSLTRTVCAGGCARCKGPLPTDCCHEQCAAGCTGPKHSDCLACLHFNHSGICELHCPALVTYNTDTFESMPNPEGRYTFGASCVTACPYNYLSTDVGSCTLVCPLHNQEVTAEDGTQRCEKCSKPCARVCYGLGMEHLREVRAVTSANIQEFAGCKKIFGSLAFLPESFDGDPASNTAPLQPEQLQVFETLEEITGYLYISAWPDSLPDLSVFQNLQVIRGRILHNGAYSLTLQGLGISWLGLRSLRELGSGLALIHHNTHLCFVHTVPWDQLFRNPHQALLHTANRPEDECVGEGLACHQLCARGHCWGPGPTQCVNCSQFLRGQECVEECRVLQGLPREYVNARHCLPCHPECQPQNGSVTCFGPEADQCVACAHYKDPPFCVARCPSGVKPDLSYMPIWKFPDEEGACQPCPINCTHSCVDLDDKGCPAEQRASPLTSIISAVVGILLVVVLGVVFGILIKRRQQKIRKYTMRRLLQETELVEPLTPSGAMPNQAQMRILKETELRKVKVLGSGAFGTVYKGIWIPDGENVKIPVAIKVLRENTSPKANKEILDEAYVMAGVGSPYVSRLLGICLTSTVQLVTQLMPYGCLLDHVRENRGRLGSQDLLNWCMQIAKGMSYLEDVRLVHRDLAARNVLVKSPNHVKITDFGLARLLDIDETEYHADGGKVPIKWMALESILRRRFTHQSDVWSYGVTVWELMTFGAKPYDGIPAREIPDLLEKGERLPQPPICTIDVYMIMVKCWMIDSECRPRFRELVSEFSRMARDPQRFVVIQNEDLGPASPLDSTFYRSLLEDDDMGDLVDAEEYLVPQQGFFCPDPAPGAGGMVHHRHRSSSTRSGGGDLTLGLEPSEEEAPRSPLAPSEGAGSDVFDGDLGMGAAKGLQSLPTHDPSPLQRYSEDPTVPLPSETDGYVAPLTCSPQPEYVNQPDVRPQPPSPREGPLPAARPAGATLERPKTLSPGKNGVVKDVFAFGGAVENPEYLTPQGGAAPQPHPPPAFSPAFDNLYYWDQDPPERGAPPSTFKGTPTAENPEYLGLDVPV

Take `COCCOc1ccc2ncnc(Nc3ccc(OC4CCN(C(=O)CC(C)(C)C)CC4)c(C)c3)c2c1`: in series [1], the Selectivity ratio was > 500. Also, the IC50 is 0.019 µM in series [2] and 0.12 µM in series [3].
The matching figures for `COCC(=O)NCC#Cc1ccc2ncnc(Nc3ccc(Oc4cccc(C(=O)NCC(C)(C)C)c4)c(C)c3)c2c1`: 91, 0.11 µM and 0.13 µM.
The corresponding values for `CNc1cc2c(Nc3ccc(Oc4ccc(C(=O)NCC(C)(C)C)cc4)c(C)c3)ncnc2cn1` are 230, 0.013 µM and 0.03 µM.
`COCC(=O)NCC#Cc1ccc2ncnc(Nc3ccc(Oc4ccc(C(=O)N(C)C)cc4)c(C)c3)c2c1`: the IC50 in series [3] was > 10 µM.
The same measure, in the same setting: with `COCC(=O)NCC#Cc1ccc2ncnc(Nc3ccc(Oc4cccc(C(=O)Nc5ccccc5)c4)c(C)c3)c2c1` the figure was 0.14 µM; with `COc1ccc2ncnc(Nc3ccc(OC4CCN(C(=O)CC(C)(C)C)CC4)c(C)c3)c2c1`, 0.096 µM.
On the same count and under the same terms, with `COCC(=O)NCC#Cc1ccc2ncnc(Nc3ccc(Oc4ccc(C(=O)Nc5ccccc5)cc4)c(C)c3)c2c1` the figure was > 10 µM.
On to `COc1cc2ncnc(Nc3ccc(Oc4ccc(C(=O)NCC(C)(C)C)cc4)c(C)c3)c2cc1OC`, for which, in series [1], the Selectivity ratio worked out at 1. For the same compound, the IC50 in series [2] turned out to be 0.31 µM; in series [3], 0.077 µM.
The corresponding values for `Cc1cc(Nc2ncnc3cnc(N4CCCC4)cc23)ccc1Oc1ccc(C(=O)NCC(C)(C)C)cc1` are > 100, < 0.01 µM and 0.036 µM.
With `COCC(=O)NCC#Cc1ccc2ncnc(Nc3ccc(OC4CCN(C(=O)COC)CC4)c(C)c3)c2c1`, the half-inhibitory concentration (IC50) in series [3] was > 10 µM.
With `COCCOc1ccc2ncnc(Nc3ccc(OC4CCN(C(=O)Nc5c(F)cccc5F)CC4)c(C)c3)c2c1`, the Selectivity ratio in series [1] is > 300. Moreover, the results for the IC50 in series [2] and in series [3] were 0.033 µM and 0.027 µM, respectively.
Regarding `COCCOc1cc2ncnc(Nc3ccc(OC4CCN(C(=O)Nc5c(F)cccc5F)CC4)c(C)c3)c2cc1OCCOC`, the Selectivity ratio in series [1] was determined as 6.5. Also, the IC50 stood at 0.84 µM in series [2] and 0.23 µM in series [3].
On to `COCC(=O)NCC#Cc1ccc2ncnc(Nc3ccc(OC4CCN(C(=O)C5CCCO5)CC4)c(C)c3)c2c1` (stereo unspecified), for which the IC50 in series [2] came to 2.9 µM; in series [3], 0.55 µM.
For the compound `Cc1cc(Nc2ncnc3cnc(NCCN4CCOCC4)cc23)ccc1Oc1ccc(C(=O)NCC(C)(C)C)cc1`, the Selectivity ratio in series [1] came to 230. Further, the half-inhibitory concentration (IC50) in series [2] amounted to 0.015 µM; in series [3], 0.28 µM.
In the case of `COCC(=O)NCC#Cc1ccc2ncnc(Nc3ccc(OC4CCN(C(=O)C5CCC5)CC4)c(C)c3)c2c1`, the Selectivity ratio in series [1] was > 200. The results for the IC50 in series [2] and in series [3] were 0.051 µM and 0.15 µM, respectively.
Take `COCC(=O)NCC#Cc1ccc2ncnc(Nc3ccc(OC4CCN(C)CC4)c(C)c3)c2c1`: in series [3], the IC50 was > 10 µM.
For `CNc1cc2c(Nc3ccc(OC4CCN(C(=O)Nc5c(F)cccc5F)CC4)c(C)c3)ncnc2cn1`, the Selectivity ratio in series [1] was 25. The values for the IC50 in series [2] and in series [3] were 0.18 µM and 0.025 µM, respectively.
As to `COCC(=O)NCC#Cc1ccc2ncnc(Nc3ccc(OC4CCNCC4)c(C)c3)c2c1`, in series [3], the IC50 was > 10 µM.
Still for that read-out and setting: as for `COCC(=O)NCC#Cc1ccc2ncnc(Nc3ccc(Oc4cccc(C(=O)N(C)C)c4)c(C)c3)c2c1`, the figure is > 10 µM.
As for `Cc1cc(Nc2ncnc3cnc(N(C)C)cc23)ccc1Oc1ccc(C(=O)NCC(C)(C)C)cc1`, the Selectivity ratio in series [1] was > 770. The IC50 was < 0.01 µM in series [2] and 0.048 µM in series [3].
The corresponding values for `COc1ccc2ncnc(Nc3ccc(OC4CCN(C(=O)Nc5c(F)cccc5F)CC4)c(C)c3)c2c1` are 11, 0.25 µM and 0.046 µM.
The matching figures for `Cc1cc(Nc2ncnc3cnc(N4CCOCC4)cc23)ccc1OC1CCN(C(=O)Nc2c(F)cccc2F)CC1`: 210, 0.016 µM and 0.007 µM.
Take `Cc1cc(Nc2ncnc3cnc(N4CCOCC4)cc23)ccc1OC1CCN(C(=O)C2CCCC2)CC1`: the Selectivity ratio in series [1] was > 300. The half-life in series [4] was 1 h. Besides, the IC50 in series [2] amounted to 0.033 µM; in series [3], 0.018 µM. The bioavailability in series [5] is 54%. Also, in series [6], the Vd was determined as 0.2 L/kg. Besides, the clearance in series [7] came out at 0.15 L/h/kg.
As to `Cc1cc(Nc2ncnc3ccc(OCCCN4CCOCC4)cc23)ccc1OC1CCN(C(=O)Nc2c(F)cccc2F)CC1`, in series [1], the Selectivity ratio worked out at 32. The IC50 in series [2] and in series [3] was 0.055 µM throughout.
For `COCC(=O)NCC#Cc1ccc2ncnc(Nc3ccc(OC4CCN(C(=O)Nc5c(F)cccc5F)CC4)c(C)c3)c2c1`, the Selectivity ratio in series [1] was > 53. Further, the IC50 in series [2] was 0.19 µM; in series [3], 0.076 µM.
As to `CNC(=O)c1cccc(Oc2ccc(Nc3ncnc4ccc(C#CCNC(=O)COC)cc34)cc2C)c1`, the IC50 in series [3] was > 10 µM.
As for `Cc1cc(Nc2ncnc3cnc(N4CCOCC4)cc23)ccc1OC1CCN(C(=O)CC(C)(C)C)CC1`, in series [1], the Selectivity ratio was > 1000. Moreover, the half-maximal inhibitory concentration (IC50) was < 0.01 µM in series [2] and 0.023 µM in series [3].
The matching figures for `Cc1cc(Nc2ncnc3cnc(N4CCN(C)CC4)cc23)ccc1Oc1ccc(C(=O)NCC(C)(C)C)cc1`: > 660, 0.015 µM and 0.13 µM.
`COCC(=O)NCC#Cc1ccc2ncnc(Nc3ccc(Oc4ccc(C(=O)NC(C)(C)C)cc4)c(C)c3)c2c1`: the IC50 in series [3] was > 10 µM.
With `COCC(=O)NCC#Cc1ccc2ncnc(Nc3ccc(OC4CCN(C(=O)c5cccc(Cl)c5)CC4)c(C)c3)c2c1`, the Selectivity ratio in series [1] is 92. The IC50 in series [2] stood at 0.075 µM; in series [3], 0.21 µM.
On to `Cc1cc(Nc2ncnc3cnc(N(C)C)cc23)ccc1OC1CCN(C(=O)CC(C)(C)C)CC1`, for which the Selectivity ratio in series [1] is > 230. Further, the IC50 in series [2] is < 0.01 µM; in series [3], 0.051 µM.
On to `Cc1cc(Nc2ncnc3cnc(N(C)C)cc23)ccc1OC1CCN(C(=O)Nc2c(F)cccc2F)CC1`, for which the Selectivity ratio in series [1] was found to be 68. The IC50 was 0.02 µM in series [2] and 0.021 µM in series [3].
For `CNC(=O)c1ccc(Oc2ccc(Nc3ncnc4ccc(C#CCNC(=O)COC)cc34)cc2C)cc1`, in series [3], the half-maximal inhibitory concentration (IC50) is > 10 µM.
As for `Cc1cc(Nc2ncnc3ccc(OCCCN4CCOCC4)cc23)ccc1OC1CCN(C(=O)CC(C)(C)C)CC1`, the Selectivity ratio in series [1] is > 290. In addition, the IC50 in series [2] worked out at 0.034 µM; in series [3], 0.075 µM.
The matching figures for `COCC(=O)NCC#Cc1ccc2ncnc(Nc3ccc(Oc4ccc(C(=O)NCC(C)(C)C)cc4)c(C)c3)c2c1`: 200, 0.023 µM and 0.14 µM.
As to `COc1cc2ncnc(Nc3ccc(OC4CCN(C(=O)CC(C)(C)C)CC4)c(C)c3)c2cc1OC`, the Selectivity ratio in series [1] is > 130. Also, the IC50 turned out to be 0.076 µM in series [2] and 0.1 µM in series [3].
For the compound `COCC(=O)NCC#Cc1ccc2ncnc(Nc3ccc(OC4CCN(C(C)=O)CC4)c(C)c3)c2c1`, the IC50 in series [3] was > 10 µM.
For `COCCOc1ccc2ncnc(Nc3ccc(OC4CCN(C(=O)C5CCCC5)CC4)c(C)c3)c2c1`, in series [1], the Selectivity ratio is > 350. The IC50 in series [2] was determined as 0.029 µM; in series [3] it was 0.044 µM.
The corresponding values for `COCC(=O)NCC#Cc1ccc2ncnc(Nc3ccc(OC4CCN(C(=O)CC(C)(C)C)CC4)c(C)c3)c2c1` are 400, 0.016 µM and 0.094 µM.
The corresponding values for `COCCOc1cc2ncnc(Nc3ccc(OC4CCN(C(=O)CC(C)(C)C)CC4)c(C)c3)c2cc1OCCOC` are 11, 0.53 µM and 0.26 µM.
The matching figures for `COc1cc2ncnc(Nc3ccc(OC4CCN(C(=O)Nc5c(F)cccc5F)CC4)c(C)c3)c2cc1OC`: 23, 0.067 µM and 0.019 µM.
With `COCC(=O)NCC#Cc1ccc2ncnc(Nc3ccc(Oc4cccc(C(=O)NC(C)(C)C)c4)c(C)c3)c2c1`, in series [1], the Selectivity ratio came out at 250. The IC50 in series [2] came to 0.03 µM; in series [3], 0.018 µM.
The corresponding values for `COCCOc1cc2ncnc(Nc3ccc(OC4CCN(C(=O)C5CCCC5)CC4)c(C)c3)c2cc1OCCOC` are > 19, 0.53 µM and 0.077 µM.
The corresponding values for `COCC(=O)NCC#Cc1ccc2ncnc(Nc3ccc(Oc4cccc(C(=O)NC5CCC5)c4)c(C)c3)c2c1` are > 64, 0.16 µM and 0.23 µM.

Usually IC50 stands for the point on the concentration scale where inhibition reaches its midpoint. Read a low IC50 as greater potency. The half-life is the time needed for the level to fall by half in the phase considered. The low end stands for fast loss, the high end for slow loss. Usually bioavailability stands for dose-corrected exposure relative to a reference, in per cent. The low end stands for poor availability, the high end for good availability. By clearance is commonly meant the volume of plasma or blood freed of the substance per unit of time. A lower clearance goes with a low capacity for elimination.
